# Assay results taken from ChEMBL document CHEMBL5724801, “EUbOPEN Chemogenomics Library - Multiplex” (2024).
# Values joined by “and” are separate entries in the source; they are usually repeats but may differ in a detail not shown here. Equal values may be shown once.
# System: HEK-293T
# Experiment: Multiplex assay against HEK293T
# Assay type: toxicity, cell-based
# Conditions: human
# Method in brief: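 Live cells were stained at seeding with Hoechst33342, BioTracker Green Microtubule Cytoskeleton Dye, MitoTracker Red and Annexin V Alexa Fluor 680. Following compound addition, they were imaged on a CQ1 microscope at 37°C and 5% CO2 and gated by CellPathfinder machine learning into Hoechst high-intensity objects or normal cells, with normal cells split into healthy, pyknosed or fragmented nuclei and pyknosed cells into mitotic or apoptotic. Tubulin, mitochondrial-mass and membrane-permeability phenotypes are per cents of healthy-nucleus cells.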
# [1] = 12 h, 1 µM, compound concentration 1 uM
# [2] = 12 h, 10 µM, compound concentration 10 uM
# [3] = 24 h, 1 µM, compound concentration 1 uM
# [4] = 24 h, 10 µM, compound concentration 10 uM
# [5] = 48 h, 1 µM, compound concentration 1 uM
# [6] = 48 h, 10 µM, compound concentration 10 uM
structure (smiles),measurement,setting,value
CCCCC(=O)N(Cc1ccc(-c2ccccc2-c2nnn[nH]2)cc1)[C@H](C(=O)O)C(C)C,Population Apoptotic (%),[1],44% and 40%
same,Population Fragmented Nuclei (%),[1],7% and 6%
same,Population Healthy Nuclei (%),[1],80% and 74%
same,Population Hoechst High Intensity Objects (%),[1],9% and 11%
same,Population Membrane Permeable-Phenotype (%),[1],0%
same,Population Mitochondria Different-Phenotype (%),[1],36% and 49%
same,Population Mitotic Cells (%),[1],55% and 59%
same,Population Normal (%),[1],90% and 88%
same,Population Pyknosed Nuclei (%),[1],12% and 18%
same,Population Tubulin-Different-Phenotype (%),[1],16% and 21%
same,Total Cell Count,[1],469 and 290
same,Population Apoptotic (%),[2],21% and 51%
same,Population Fragmented Nuclei (%),[2],7% and 5%
same,Population Healthy Nuclei (%),[2],83% and 81%
same,Population Hoechst High Intensity Objects (%),[2],5% and 10%
same,Population Membrane Permeable-Phenotype (%),[2],0%
same,Population Mitochondria Different-Phenotype (%),[2],30% and 63%
same,Population Mitotic Cells (%),[2],78% and 48%
same,Population Normal (%),[2],94% and 89%
same,Population Pyknosed Nuclei (%),[2],8% and 13%
same,Population Tubulin-Different-Phenotype (%),[2],19%
same,Total Cell Count,[2],507 and 310
same,Population Apoptotic (%),[3],30% and 32%
same,Population Fragmented Nuclei (%),[3],11% and 9%
same,Population Healthy Nuclei (%),[3],78% and 82%
same,Population Hoechst High Intensity Objects (%),[3],5% and 6%
same,Population Membrane Permeable-Phenotype (%),[3],0%
same,Population Mitochondria Different-Phenotype (%),[3],21% and 26%
same,Population Mitotic Cells (%),[3],70% and 67%
same,Population Normal (%),[3],94% and 93%
same,Population Pyknosed Nuclei (%),[3],10% and 8%
same,Population Tubulin-Different-Phenotype (%),[3],12%
same,Total Cell Count,[3],630 and 429
same,Population Apoptotic (%),[4],20% and 35%
same,Population Fragmented Nuclei (%),[4],9%
same,Population Healthy Nuclei (%),[4],82%
same,Population Hoechst High Intensity Objects (%),[4],5% and 7%
same,Population Membrane Permeable-Phenotype (%),[4],0%
same,Population Mitochondria Different-Phenotype (%),[4],19% and 30%
same,Population Mitotic Cells (%),[4],79% and 64%
same,Population Normal (%),[4],94% and 92%
same,Population Pyknosed Nuclei (%),[4],7%
same,Population Tubulin-Different-Phenotype (%),[4],11% and 13%
same,Total Cell Count,[4],663 and 420
same,Population Apoptotic (%),[5],18% and 19%
same,Population Fragmented Nuclei (%),[5],13% and 14%
same,Population Healthy Nuclei (%),[5],80% and 79%
same,Population Hoechst High Intensity Objects (%),[5],2% and 3%
same,Population Membrane Permeable-Phenotype (%),[5],1% and 0%
same,Population Mitochondria Different-Phenotype (%),[5],12% and 16%
same,Population Mitotic Cells (%),[5],81% and 80%
same,Population Normal (%),[5],97% and 96%
same,Population Pyknosed Nuclei (%),[5],5% and 6%
same,Population Tubulin-Different-Phenotype (%),[5],7% and 9%
same,Total Cell Count,[5],1024 and 653
same,Population Apoptotic (%),[6],14% and 15%
same,Population Fragmented Nuclei (%),[6],14%
same,Population Healthy Nuclei (%),[6],81% and 78%
same,Population Hoechst High Intensity Objects (%),[6],1% and 2%
same,Population Membrane Permeable-Phenotype (%),[6],2% and 0%
same,Population Mitochondria Different-Phenotype (%),[6],8% and 17%
same,Population Mitotic Cells (%),[6],85% and 84%
same,Population Normal (%),[6],98% and 97%
same,Population Pyknosed Nuclei (%),[6],3% and 7%
same,Population Tubulin-Different-Phenotype (%),[6],8%
same,Total Cell Count,[6],1205 and 623
CC(C)Oc1ccc(F)c(-c2cnc(N)c(C(=O)Nc3cnccc3N3CCC[C@@H](C(=O)O)C3)n2)c1,Population Apoptotic (%),[1],7.53% and 11.02%
same,Population Fragmented Nuclei (%),[1],1.12% and 6.54%
same,Population Hoechst High Intensity Objects (%),[1],0.28% and 0%
same,Population Membrane Permeable-Phenotype (%),[1],0% and 4%
same,Population Mitochondria Different-Phenotype (%),[1],34.13% and 12%
same,Population Mitotic Cells (%),[1],92.47% and 88.98%
same,Population Normal (%),[1],99.72% and 100%
same,Population Pyknosed Nuclei (%),[1],40.78% and 77.12%
same,Total Cell Count,[1],359 and 153
same,Population Apoptotic (%),[2],24.14% and 33.33%
same,Population Fragmented Nuclei (%),[2],7.04% and 7.45%
same,Population Hoechst High Intensity Objects (%),[2],1.97% and 0%
same,Population Membrane Permeable-Phenotype (%),[2],4.08% and 0%
same,Population Mitochondria Different-Phenotype (%),[2],31.63% and 17.39%
same,Population Mitotic Cells (%),[2],75.86% and 66.67%
same,Population Normal (%),[2],98.03% and 100%
same,Population Pyknosed Nuclei (%),[2],43.72% and 78.26%
same,Population Tubulin-Different-Phenotype (%),[2],70.41% and 47.83%
same,Total Cell Count,[2],203 and 161
same,Population Apoptotic (%),[3],17% and 27.27%
same,Population Fragmented Nuclei (%),[3],0.79% and 9.15%
same,Population Hoechst High Intensity Objects (%),[3],0%
same,Population Membrane Permeable-Phenotype (%),[3],1.73% and 0%
same,Population Mitochondria Different-Phenotype (%),[3],12.59% and 10%
same,Population Mitotic Cells (%),[3],83% and 72.73%
same,Population Normal (%),[3],100%
same,Population Tubulin-Different-Phenotype (%),[3],24.69% and 10%
same,Population Apoptotic (%),[4],20.45% and 46.61%
same,Population Fragmented Nuclei (%),[4],3.49% and 7.1%
same,Population Healthy Nuclei (%),[4],62.4% and 28.42%
same,Population Hoechst High Intensity Objects (%),[4],0.77% and 0%
same,Population Membrane Permeable-Phenotype (%),[4],1.86% and 0%
same,Population Mitochondria Different-Phenotype (%),[4],33.54% and 11.54%
same,Population Mitotic Cells (%),[4],79.55% and 53.39%
same,Population Normal (%),[4],99.23% and 100%
same,Population Pyknosed Nuclei (%),[4],34.11% and 64.48%
same,Total Cell Count,[4],260 and 183
same,Population Apoptotic (%),[5],8.84% and 23.26%
same,Population Fragmented Nuclei (%),[5],3.08% and 2.66%
same,Population Healthy Nuclei (%),[5],77.03% and 51.6%
same,Population Hoechst High Intensity Objects (%),[5],0.22% and 0%
same,Population Membrane Permeable-Phenotype (%),[5],3.42% and 2.06%
same,Population Mitochondria Different-Phenotype (%),[5],29.39% and 26.8%
same,Population Mitotic Cells (%),[5],91.16% and 76.74%
same,Population Normal (%),[5],99.78% and 100%
same,Population Pyknosed Nuclei (%),[5],19.89% and 45.74%
same,Population Apoptotic (%),[6],31.37% and 50.7%
same,Population Fragmented Nuclei (%),[6],10.59% and 8.51%
same,Population Healthy Nuclei (%),[6],74.41% and 53.72%
same,Population Hoechst High Intensity Objects (%),[6],0.29% and 0.53%
same,Population Membrane Permeable-Phenotype (%),[6],7.11% and 0.99%
same,Population Mitochondria Different-Phenotype (%),[6],69.96% and 27.72%
same,Population Mitotic Cells (%),[6],68.63% and 49.3%
same,Population Normal (%),[6],99.71% and 99.47%
same,Population Pyknosed Nuclei (%),[6],15% and 37.77%
same,Population Tubulin-Different-Phenotype (%),[6],27.67% and 73.27%
same,Total Cell Count,[6],341 and 189
